pIC50, pKd: −log10 of the molar value. Where two headings read alike, the source gives them in different places.
Columns and labels:
LDHA [1] = target: T1, LDHA (Homo sapiens, UniProt P00338); assay: Differential scanning fluorimetry; assay type: binding
LDHB [2] = target: T2, LDHB (Homo sapiens, UniProt P07195); assay: Differential scanning fluorimetry; assay type: binding
LDHA [3] = target: T1, LDHA; assay: LDH enzyme activity assay; assay type: biochemical; details: for mode of LDHA inhibition: with respect to NAD and lactate; for inhibition of LDHA enzyme activity: in vitro
Method in brief: (§1)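 LDH isoform activity measured in vitro with test metabolites (adenosine nucleotides, CoA and acyl-CoAs) over a concentration range. IC50 is derived from the inhibition curves. Mode of inhibition is assessed against NAD and lactate.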

LDHA [4] = target: T1, LDHA; assay: Binding to palmitoyl-CoA immobilized on agarose beads
Method in brief: (§2)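 Pull-down of LDH protein on palmitoyl-CoA immobilized on agarose beads. Competition with free palmitoyl-CoA, with buffer alone or acetyl-CoA as comparators.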

LDHB [5] = target: T2, LDHB; assay: as above
Method in brief: as §2

LDHB [6] = target: T2, LDHB; assay: LDH enzyme activity assay; assay type: biochemical; details: in vitro
Method in brief: as §1

ENO1 [7] = target: T3, ENO1 (Homo sapiens, UniProt P06733); assay: MIDAS protein-metabolite interaction screen; assay type: binding; details: significant PMI Q < 0.01
T3 sequence (P06733 whole entry): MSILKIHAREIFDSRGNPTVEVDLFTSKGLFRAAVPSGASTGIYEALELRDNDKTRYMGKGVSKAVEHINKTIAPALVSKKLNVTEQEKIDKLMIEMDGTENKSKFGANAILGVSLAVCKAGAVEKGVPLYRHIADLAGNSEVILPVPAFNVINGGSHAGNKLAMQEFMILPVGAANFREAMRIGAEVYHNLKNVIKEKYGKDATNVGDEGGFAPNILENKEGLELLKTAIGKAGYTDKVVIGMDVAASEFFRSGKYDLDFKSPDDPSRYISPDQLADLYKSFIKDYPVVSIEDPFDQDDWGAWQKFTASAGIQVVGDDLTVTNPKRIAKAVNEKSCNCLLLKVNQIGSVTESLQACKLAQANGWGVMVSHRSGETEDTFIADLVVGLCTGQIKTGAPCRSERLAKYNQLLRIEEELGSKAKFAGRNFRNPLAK
Method in brief: (§3)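 Purified protein is separated from a defined metabolite library by a semipermeable dialysis membrane that passes metabolites but not protein, then incubated to relative equilibrium. Protein is denatured and removed. Metabolites in both chambers are quantified by flow injection analysis–MS, with methods optimized for each pool. The between-chamber fold change is normalized and corrected for nonspecific interactions.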

ENO2 [8] = target: T4, ENO2 (Homo sapiens, UniProt P09104); assay: MIDAS protein-metabolite interaction screen; assay type: binding; details: significant PMI Q < 0.01
T4 sequence (P09104 whole entry): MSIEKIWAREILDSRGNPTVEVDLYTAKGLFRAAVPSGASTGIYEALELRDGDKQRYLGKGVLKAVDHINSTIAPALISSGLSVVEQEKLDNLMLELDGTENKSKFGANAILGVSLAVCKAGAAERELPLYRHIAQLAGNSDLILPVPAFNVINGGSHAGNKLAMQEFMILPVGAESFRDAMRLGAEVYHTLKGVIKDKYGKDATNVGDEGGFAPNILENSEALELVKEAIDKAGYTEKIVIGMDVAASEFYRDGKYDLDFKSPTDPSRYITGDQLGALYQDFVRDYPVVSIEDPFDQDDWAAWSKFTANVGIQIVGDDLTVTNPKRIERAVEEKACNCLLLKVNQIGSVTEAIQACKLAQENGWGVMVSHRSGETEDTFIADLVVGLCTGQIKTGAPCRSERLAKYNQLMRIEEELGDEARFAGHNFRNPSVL
Method in brief: as §3

ENO1 [9] = target: T3, ENO1; assay: Differential scanning fluorimetry; assay type: binding
ENO2 [10] = target: T4, ENO2; assay: Differential scanning fluorimetry; assay type: binding
enolase = assay: In vitro enolase activity; assay type: biochemical, human
PKM2 = PKM2 (Homo sapiens, UniProt P14618); assay: MIDAS protein-metabolite interaction screen; assay type: binding; details: significant PMI Q < 0.01
PKM2, sequence (P14618 whole entry): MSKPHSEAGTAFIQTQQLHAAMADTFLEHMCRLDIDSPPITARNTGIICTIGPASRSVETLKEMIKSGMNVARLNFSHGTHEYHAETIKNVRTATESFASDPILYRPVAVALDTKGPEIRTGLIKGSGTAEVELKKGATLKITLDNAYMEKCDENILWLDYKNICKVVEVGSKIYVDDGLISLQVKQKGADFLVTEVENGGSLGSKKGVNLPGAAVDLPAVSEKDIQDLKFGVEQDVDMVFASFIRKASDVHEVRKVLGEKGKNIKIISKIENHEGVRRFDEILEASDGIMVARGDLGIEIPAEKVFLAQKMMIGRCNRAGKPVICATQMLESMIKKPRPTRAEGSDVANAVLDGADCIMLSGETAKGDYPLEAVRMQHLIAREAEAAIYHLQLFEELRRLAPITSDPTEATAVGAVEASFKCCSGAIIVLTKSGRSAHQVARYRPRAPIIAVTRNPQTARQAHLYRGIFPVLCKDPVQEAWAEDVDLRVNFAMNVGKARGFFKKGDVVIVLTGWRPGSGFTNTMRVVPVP
Method in brief: as §3

[11] = target: glucose-6-phosphate isomerase (GPI) (Homo sapiens, UniProt P06744); assay: MIDAS protein-metabolite interaction screen; assay type: binding; details: significant PMI Q < 0.01
Method in brief: as §3

[12] = target: T5, phosphofructokinase (PFKP) (Homo sapiens, UniProt Q01813); assay: MIDAS protein-metabolite interaction screen; assay type: binding; details: significant PMI Q < 0.01
T5 sequence (Q01813 1-784): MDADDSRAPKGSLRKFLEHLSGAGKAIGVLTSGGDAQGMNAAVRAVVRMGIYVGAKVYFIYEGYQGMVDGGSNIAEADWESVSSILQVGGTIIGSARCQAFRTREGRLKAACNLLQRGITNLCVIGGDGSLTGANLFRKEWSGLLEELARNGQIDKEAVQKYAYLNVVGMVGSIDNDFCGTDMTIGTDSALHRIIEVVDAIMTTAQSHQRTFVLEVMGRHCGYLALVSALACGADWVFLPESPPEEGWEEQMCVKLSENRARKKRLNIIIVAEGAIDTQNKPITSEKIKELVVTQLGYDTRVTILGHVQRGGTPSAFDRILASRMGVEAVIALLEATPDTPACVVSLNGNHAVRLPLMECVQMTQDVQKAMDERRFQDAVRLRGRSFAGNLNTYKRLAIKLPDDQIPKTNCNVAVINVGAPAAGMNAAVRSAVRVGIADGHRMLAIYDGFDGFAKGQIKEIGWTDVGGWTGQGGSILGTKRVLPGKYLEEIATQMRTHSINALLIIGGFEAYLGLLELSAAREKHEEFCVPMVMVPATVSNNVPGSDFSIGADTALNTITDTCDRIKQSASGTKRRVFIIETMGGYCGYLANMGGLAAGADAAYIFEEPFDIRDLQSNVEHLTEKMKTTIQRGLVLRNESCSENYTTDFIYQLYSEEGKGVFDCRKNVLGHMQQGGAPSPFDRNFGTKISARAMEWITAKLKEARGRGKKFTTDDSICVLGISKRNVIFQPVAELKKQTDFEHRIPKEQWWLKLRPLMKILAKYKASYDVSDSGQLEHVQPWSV
Method in brief: as §3

fumarase (FH) = target: T6, fumarase (FH) (Homo sapiens, UniProt P07954); assay: MIDAS protein-metabolite interaction screen; assay type: binding; details: significant PMI Q < 0.01
T6 sequence (P07954 45-510): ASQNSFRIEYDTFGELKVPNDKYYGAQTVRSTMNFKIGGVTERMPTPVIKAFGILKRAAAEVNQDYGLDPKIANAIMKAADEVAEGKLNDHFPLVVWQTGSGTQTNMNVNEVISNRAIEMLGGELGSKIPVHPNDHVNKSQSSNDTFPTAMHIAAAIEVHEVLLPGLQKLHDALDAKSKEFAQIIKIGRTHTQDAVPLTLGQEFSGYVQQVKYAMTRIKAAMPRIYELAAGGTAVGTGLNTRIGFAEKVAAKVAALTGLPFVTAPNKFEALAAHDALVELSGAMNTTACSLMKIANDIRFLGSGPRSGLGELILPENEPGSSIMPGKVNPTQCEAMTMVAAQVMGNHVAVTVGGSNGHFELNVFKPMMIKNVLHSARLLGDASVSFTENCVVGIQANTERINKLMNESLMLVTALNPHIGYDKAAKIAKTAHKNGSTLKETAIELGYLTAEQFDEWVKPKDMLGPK
Method in brief: as §3

fumarase [13] = target: T7, fumarase (Homo sapiens, UniProt P07954); assay: Differential scanning fluorimetry; assay type: binding
T7 sequence (P07954 45-510): T6 sequence (P07954 45-510)

fumarase [14] = target: T7, fumarase; assay: Fumarase kinetic assays; assay type: biochemical
FBP1 = target: T8, FBP1 (Homo sapiens, UniProt P09467); assay: MIDAS protein-metabolite interaction screen; assay type: binding; details: significant PMI Q < 0.01
T8 sequence (P09467 1-338): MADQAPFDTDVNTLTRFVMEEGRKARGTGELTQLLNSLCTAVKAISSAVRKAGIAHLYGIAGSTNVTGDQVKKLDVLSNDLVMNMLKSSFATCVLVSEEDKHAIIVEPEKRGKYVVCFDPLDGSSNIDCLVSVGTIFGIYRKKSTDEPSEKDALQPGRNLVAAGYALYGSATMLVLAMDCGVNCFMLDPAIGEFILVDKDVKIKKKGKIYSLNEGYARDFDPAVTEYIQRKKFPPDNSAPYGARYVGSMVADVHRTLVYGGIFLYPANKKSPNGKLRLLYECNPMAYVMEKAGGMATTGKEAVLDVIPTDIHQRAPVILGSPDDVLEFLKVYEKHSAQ
Method in brief: as §3

FBP2 = target: T9, FBP2 (Homo sapiens, UniProt O00757); assay: MIDAS protein-metabolite interaction screen; assay type: binding; details: significant PMI Q < 0.01
T9 sequence (O00757 1-339): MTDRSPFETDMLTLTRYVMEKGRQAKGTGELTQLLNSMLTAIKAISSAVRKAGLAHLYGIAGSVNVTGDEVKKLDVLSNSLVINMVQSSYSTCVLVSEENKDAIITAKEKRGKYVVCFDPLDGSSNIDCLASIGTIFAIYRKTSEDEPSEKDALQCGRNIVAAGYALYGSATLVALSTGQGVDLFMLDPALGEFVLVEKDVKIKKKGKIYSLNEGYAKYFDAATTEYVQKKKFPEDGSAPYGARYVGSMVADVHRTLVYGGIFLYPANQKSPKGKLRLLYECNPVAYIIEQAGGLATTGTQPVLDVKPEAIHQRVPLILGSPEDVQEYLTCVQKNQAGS
Method in brief: as §3

T2 sequence (P07195 whole entry): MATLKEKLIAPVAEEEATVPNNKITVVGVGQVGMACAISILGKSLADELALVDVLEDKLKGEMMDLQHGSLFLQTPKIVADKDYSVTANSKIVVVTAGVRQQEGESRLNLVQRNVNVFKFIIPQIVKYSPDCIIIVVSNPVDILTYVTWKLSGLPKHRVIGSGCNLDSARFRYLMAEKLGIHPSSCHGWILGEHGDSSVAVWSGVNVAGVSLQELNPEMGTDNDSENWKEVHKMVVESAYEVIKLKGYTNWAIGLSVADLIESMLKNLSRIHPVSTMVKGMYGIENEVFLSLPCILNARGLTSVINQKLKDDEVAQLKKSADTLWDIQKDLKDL

CCCCCCCCCCCCCCCC(=O)SCCNC(=O)CCNC(=O)[C@H](O)C(C)(C)COP(=O)(O)OP(=O)(O)OC[C@H]1O[C@@H](n2cnc3c(N)ncnc32)[C@H](O)[C@@H]1OP(=O)(O)O [C16:0-CoA, palmitoyl-CoA]
protein species induced in DSF assay (LDHA [1]; LDHA, low-micromolar concentrations of ligand): thermolabile species
protein species induced in DSF assay (LDHB [2]; LDHB, low-micromolar concentrations of ligand): thermostable species
pIC50 (LDHA [3]; LDHA enzyme activity, acyl-CoAs): ~6.00
mode of LDHA inhibition (LDHA [3]): noncompetitive
disruption of protein binding to immobilized palmitoyl-CoA by free competitor (LDHA [4]; agarose beads): disrupted
affinity of direct interaction (LDHA [4]; from DSF and bead binding): low-micromolar affinity
disruption of protein binding to immobilized palmitoyl-CoA by free competitor (LDHB [5]; agarose beads): disrupted
affinity of direct interaction (LDHB [5]; from DSF and bead binding): low-micromolar affinity

Nc1ncnc2c1ncn2[C@@H]1O[C@H](COP(=O)(O)O)[C@@H](O)[C@H]1O [AMP, adenosine monophosphate]
inhibition of LDHA enzyme activity (LDHA [3]): only at supraphysiological concentrations
inhibition of LDHB enzyme activity (LDHB [6]): only at supraphysiological concentrations

N[C@@H](COP(=O)(O)O)C(=O)O [pSer, phosphoserine]
MIDAS protein-metabolite interaction (ENO1 [7]): most enriched metabolite
MIDAS protein-metabolite interaction (ENO2 [8]): most enriched metabolite
pKd (ENO1 [9]): 2.86
pKd (ENO2 [10]): 2.94
inhibition of in vitro enolase activity (enolase): only weakly inhibited

N[C@@H](Cc1cc(I)c(O)c(I)c1)C(=O)O [3,5-diiodo-L-tyrosine]
MIDAS protein-metabolite interaction (PKM2): interacted

O=C[C@H](O)[C@@H](O)[C@H](O)[C@H](O)COP(=O)(O)O [glucose-6-phosphate]
MIDAS protein-metabolite interaction [11]: interacted

Nc1nc2c(ncn2[C@@H]2O[C@H](COP(=O)(O)OP(=O)(O)O)[C@@H](O)[C@H]2O)c(=O)[nH]1 [GDP, guanosine diphosphate]
MIDAS protein-metabolite interaction (PKM2): interacted

O=C(CO)[C@@H](O)[C@H](O)[C@H](O)[C@H](O)COP(=O)(O)O [sedoheptulose-7-phosphate]
MIDAS protein-metabolite interaction [12]: interacted

NC(CP(=O)(O)O)C(=O)O (stereo not drawn) [AP-3, 2-amino-3-phosphonopropionic acid]
MIDAS protein-metabolite interaction (fumarase (FH)): putative interactor
pKd (fumarase [13]): 3.01
inhibition of fumarase, mode (fumarase [14]): competitively inhibited

Nc1ncnc2c1ncn2[C@@H]1O[C@H](COP(=O)(O)OP(=O)(O)OP(=O)(O)O)[C@@H](O)[C@H]1O [ATP, adenosine triphosphate]
pKd (LDHA [1]): 3.20
pKd (LDHB [2]): 3.16
mode of LDHA inhibition (LDHA [3]): competitive
inhibition of LDHB enzyme activity (LDHB [6]): inhibited only the LDHA isoform

O=C(O)/C=C/C(=O)O [fumarate]
pKd (fumarase [13]; read-out: apparent dissociation constant (Kd app), DSF, fumarase): 2.41

O=C(CO)[C@@H](O)[C@H](O)[C@H](O)COP(=O)(O)O [fructose-6-phosphate]
MIDAS protein-metabolite interaction [11]: interacted

N[C@H]1C(O)O[C@H](COP(=O)(O)O)[C@@H](O)[C@@H]1O (stereo partly drawn) [glucosamine-6-phosphate]
MIDAS protein-metabolite interaction (FBP1): showed an interaction
MIDAS protein-metabolite interaction (FBP2): only FBP1 showed an interaction

O=C(COP(=O)(O)O)[C@@H](O)[C@H](O)[C@H](O)COP(=O)(O)O [fructose 1,6-bisphosphate]
MIDAS protein-metabolite interaction [12]: interacted

Nc1ncnc2c1ncn2[C@@H]1O[C@H](COP(=O)(O)OP(=O)(O)O)[C@@H](O)[C@H]1O [ADP, adenosine diphosphate]
inhibition of LDHA enzyme activity (LDHA [3]): only at supraphysiological concentrations
inhibition of LDHB enzyme activity (LDHB [6]): only at supraphysiological concentrations

CN1c2c(nc(N)[nH]c2=O)NCC1CNc1ccc(C(=O)N[C@@H](CCC(=O)O)C(=O)O)cc1 (stereo partly drawn) [5-MTHF, 5-methyltetrahydrofolate]
MIDAS protein-metabolite interaction (PKM2): interacted

O=P(O)(O)OC[C@H]1O[C@H](OP(=O)(O)OP(=O)(O)O)[C@H](O)[C@@H]1O [PRPP, 5-phospho-D-ribose 1-diphosphate]
MIDAS protein-metabolite interaction (FBP1): interacted
MIDAS protein-metabolite interaction (FBP2): interacted
